Source: ChEMBL document CHEMBL1155785 (Bioorg Med Chem, 2008)
Activity calls are given as the source filed them. The rule behind the calls is not given here.

Columns and labels:
[1] = molecular target: T1, Receptor-type tyrosine-protein phosphatase F (Homo sapiens, UniProt P10586); assay: Inhibition of human recombinant LAR
[2] = molecular target: T1, Receptor-type tyrosine-protein phosphatase F; assay: Inhibition of human recombinant LAR at 20 ug/mL
How it was run: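 Single-concentration test at 20 µg/mL. Recombinant LAR (300 nM) was preincubated 10 min with compound at pH 8.0 (Tris/NaCl/EDTA/DTT). Hydrolysis of 2 mM pNPP (stock in substrate buffer) was then followed at pH 6.0 MES buffer, room temperature. Initial rate was taken at 405 nm and expressed as % inhibition.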

[3] = molecular target: T1, Receptor-type tyrosine-protein phosphatase F; assay: Inhibition of human recombinant LAR upto 100 uM; conditions: in the assay text read “at 20 ug/mL” for “upto 100 uM”
How it was run: (§1)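 Recombinant LAR (300 nM) was preincubated 10 min with inhibitor in DMSO in pH 8.0 buffer (50 mM Tris, 50 mM NaCl, 2 mM EDTA, 2 mM DTT). Reaction was started with pH 6.0 MES substrate buffer holding 2 mM pNPP, at room temperature. pNP release was read continuously at 405 nm, using the initial linear rate. IC50 came from a Hill-equation nonlinear fit, mean ± SD of three replicates.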

[4] = molecular target: T2, Tyrosine-protein phosphatase non-receptor type 2 (Homo sapiens, UniProt P17706); assay: Inhibition of TCPTP
T2 sequence (P17706 whole entry): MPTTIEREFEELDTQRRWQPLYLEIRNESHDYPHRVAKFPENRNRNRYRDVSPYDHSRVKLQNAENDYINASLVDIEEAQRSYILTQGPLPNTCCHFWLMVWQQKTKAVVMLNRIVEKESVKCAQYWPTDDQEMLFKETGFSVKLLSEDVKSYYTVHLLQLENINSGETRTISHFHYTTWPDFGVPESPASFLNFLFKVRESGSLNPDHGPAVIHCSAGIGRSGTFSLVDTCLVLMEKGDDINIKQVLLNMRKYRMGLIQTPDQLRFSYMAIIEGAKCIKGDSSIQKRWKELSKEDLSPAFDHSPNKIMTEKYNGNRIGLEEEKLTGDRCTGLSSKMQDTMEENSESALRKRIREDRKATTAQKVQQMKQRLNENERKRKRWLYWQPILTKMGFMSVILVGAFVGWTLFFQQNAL

[5] = molecular target: T1, Receptor-type tyrosine-protein phosphatase F; assay: Inhibition of LAR; how it was run: as §1
[6] = molecular target: T3, Tyrosine-protein phosphatase non-receptor type 1 (Homo sapiens, UniProt P18031); assay: Inhibition of PTP1B
T3 sequence (P18031 whole entry): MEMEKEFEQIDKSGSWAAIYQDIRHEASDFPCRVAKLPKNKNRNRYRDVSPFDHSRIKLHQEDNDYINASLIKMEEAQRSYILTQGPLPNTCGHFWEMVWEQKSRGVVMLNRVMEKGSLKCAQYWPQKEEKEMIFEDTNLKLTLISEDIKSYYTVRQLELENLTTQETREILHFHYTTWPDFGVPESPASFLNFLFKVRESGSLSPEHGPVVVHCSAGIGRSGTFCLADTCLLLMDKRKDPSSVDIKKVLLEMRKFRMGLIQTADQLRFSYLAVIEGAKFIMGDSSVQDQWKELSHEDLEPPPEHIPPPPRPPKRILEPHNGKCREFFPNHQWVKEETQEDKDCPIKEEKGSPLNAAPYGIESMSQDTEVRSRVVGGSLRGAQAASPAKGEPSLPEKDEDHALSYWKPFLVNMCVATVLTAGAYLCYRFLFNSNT

[7] = molecular target: T4, Receptor-type tyrosine-protein phosphatase C (Homo sapiens, UniProt P08575); assay: Inhibition of CD45
T4 sequence (P08575 whole entry): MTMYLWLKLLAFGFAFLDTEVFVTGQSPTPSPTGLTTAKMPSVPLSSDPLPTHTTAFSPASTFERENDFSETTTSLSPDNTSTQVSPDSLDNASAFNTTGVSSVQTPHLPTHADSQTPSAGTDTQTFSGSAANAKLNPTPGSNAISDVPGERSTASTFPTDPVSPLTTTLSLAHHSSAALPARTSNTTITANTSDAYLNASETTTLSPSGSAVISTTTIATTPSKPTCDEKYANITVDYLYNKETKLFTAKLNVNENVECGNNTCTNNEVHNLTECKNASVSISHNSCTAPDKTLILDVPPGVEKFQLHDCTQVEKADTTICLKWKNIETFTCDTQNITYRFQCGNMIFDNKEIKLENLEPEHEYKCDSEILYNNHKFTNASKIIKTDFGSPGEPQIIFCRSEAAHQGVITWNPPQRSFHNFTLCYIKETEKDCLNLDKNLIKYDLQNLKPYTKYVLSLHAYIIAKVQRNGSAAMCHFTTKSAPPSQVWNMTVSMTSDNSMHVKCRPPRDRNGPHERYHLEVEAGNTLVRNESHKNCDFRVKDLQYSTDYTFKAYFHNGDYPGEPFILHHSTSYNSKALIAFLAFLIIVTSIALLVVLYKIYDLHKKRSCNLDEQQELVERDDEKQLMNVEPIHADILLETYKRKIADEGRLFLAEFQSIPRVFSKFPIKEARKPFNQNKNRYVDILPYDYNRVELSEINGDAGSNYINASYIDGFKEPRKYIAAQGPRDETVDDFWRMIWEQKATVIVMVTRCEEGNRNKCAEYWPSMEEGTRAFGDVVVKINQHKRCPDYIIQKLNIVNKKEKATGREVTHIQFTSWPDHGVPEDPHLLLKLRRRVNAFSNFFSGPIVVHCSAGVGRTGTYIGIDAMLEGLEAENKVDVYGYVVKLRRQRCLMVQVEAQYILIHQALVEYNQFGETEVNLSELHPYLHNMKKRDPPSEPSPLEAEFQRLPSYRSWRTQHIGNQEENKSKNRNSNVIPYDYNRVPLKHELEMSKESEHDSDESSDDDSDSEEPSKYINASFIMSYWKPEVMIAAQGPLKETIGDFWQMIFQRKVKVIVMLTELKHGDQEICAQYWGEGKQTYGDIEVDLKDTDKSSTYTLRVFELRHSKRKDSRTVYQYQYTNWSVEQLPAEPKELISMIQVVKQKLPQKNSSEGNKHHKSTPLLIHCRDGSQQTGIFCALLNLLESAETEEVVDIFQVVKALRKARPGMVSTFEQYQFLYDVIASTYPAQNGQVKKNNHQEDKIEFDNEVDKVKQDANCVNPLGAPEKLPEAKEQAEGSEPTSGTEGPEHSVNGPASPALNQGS

[8] = Inhibition of Yersinia PTPase; design: species or system Yersinia sp.
[9] = molecular target: T1, Receptor-type tyrosine-protein phosphatase F; assay: Inhibition of dialyzed human LAR assessed as recovery of enzyme activity at 20 uM after 24 hrs
How it was run: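 LAR (1500 nM) was preincubated 10 min at pH 8.0 with 20 µM inhibitor or 2% DMSO, then dialyzed against enzyme buffer. Aliquots were withdrawn at set times up to 24 h and assayed for pNPP phosphatase activity at pH 6.0, read at 405 nm.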

T1 sequence (P10586 whole entry): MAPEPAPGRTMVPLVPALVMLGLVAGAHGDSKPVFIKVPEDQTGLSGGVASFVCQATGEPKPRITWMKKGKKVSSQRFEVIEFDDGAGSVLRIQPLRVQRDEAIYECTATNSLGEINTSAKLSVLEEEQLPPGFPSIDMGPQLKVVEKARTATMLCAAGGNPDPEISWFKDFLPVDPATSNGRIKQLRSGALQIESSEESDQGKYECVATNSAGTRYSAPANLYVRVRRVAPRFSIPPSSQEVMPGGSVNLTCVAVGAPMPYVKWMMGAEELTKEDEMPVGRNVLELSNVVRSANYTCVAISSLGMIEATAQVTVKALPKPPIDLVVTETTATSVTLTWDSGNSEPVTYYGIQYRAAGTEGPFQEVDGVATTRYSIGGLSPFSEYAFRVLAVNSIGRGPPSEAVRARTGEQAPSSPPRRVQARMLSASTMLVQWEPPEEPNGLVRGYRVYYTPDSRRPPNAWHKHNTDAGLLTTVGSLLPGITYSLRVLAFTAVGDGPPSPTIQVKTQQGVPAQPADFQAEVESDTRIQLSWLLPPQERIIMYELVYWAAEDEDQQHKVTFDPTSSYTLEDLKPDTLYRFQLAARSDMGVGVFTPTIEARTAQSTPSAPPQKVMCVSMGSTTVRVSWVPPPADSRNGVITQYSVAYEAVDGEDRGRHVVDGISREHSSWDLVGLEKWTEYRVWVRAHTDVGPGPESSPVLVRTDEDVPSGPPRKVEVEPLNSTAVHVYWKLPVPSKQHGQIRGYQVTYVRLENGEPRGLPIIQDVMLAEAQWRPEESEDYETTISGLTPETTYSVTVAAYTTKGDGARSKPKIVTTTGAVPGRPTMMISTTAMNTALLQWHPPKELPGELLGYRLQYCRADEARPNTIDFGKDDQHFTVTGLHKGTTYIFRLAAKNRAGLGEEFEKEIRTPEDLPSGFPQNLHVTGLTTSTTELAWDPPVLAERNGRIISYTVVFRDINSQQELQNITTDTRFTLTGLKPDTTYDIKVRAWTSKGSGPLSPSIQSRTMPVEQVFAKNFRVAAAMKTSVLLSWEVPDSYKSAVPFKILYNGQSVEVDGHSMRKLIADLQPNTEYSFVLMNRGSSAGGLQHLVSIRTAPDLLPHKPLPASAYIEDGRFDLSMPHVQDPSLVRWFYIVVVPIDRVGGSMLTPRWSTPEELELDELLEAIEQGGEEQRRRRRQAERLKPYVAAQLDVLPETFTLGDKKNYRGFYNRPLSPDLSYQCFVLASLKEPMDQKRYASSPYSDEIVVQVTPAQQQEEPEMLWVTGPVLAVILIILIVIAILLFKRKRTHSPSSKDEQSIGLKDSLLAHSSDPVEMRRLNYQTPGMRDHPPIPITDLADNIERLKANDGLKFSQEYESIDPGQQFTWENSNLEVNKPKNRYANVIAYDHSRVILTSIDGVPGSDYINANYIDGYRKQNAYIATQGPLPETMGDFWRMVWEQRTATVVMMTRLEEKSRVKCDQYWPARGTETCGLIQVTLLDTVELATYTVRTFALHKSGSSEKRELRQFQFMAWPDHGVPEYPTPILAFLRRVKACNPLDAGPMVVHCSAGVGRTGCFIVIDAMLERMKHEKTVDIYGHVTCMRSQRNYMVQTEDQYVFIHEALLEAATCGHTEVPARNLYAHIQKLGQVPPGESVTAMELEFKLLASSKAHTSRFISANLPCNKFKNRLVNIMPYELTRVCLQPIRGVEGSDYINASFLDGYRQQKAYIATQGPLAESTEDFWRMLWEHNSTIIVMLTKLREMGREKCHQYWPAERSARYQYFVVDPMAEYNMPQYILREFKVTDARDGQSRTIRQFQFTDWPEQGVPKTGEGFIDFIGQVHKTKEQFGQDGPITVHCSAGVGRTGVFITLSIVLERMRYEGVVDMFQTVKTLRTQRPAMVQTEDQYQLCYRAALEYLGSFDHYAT

COc1ccc2c(c1C=O)CC(O)OC2=O (stereo unspecified)
IC50 [1]: 21800 nM

COC(=O)c1ccc(OC)c(C=O)c1CC=O
inhibition [2]: < 5% | Activity [3]: inactive

CSc1ccnc(C[S+]([O-])c2nc3cc(OC(C)C)ccc3[nH]2)c1 (stereo unspecified)
IC50 [4]: 680 nM | IC50 [5]: 18200 nM

CC(=O)NC(Cc1ccc(N(C(=O)C(=O)O)c2ccccc2C(=O)O)c2ccccc12)C(=O)NCCCCCOc1cc2ccccc2cc1C(=O)O (stereo unspecified)
Ki [4]: 49 nM | Ki [5]: 1300 nM

O=C(O)COc1c(C(=O)O)sc(-c2ccc(NC(=O)c3cccnc3)cc2)c1Br
IC50 [5]: 320000 nM

O=C(O)COc1c(O)cc(-c2cc(C(F)(F)F)cc(C(F)(F)F)c2)cc1OCc1cccc(C(F)(F)F)c1
IC50 [6]: 2000 nM | IC50 [5]: 116000 nM | IC50 [7]: 280 nM

O=C(O)C(=O)c1ccc(OCc2cc(COc3ccc(C(=O)C(=O)O)cc3)cc(COc3ccc(C(=O)C(=O)O)cc3)c2)cc1
IC50 [8]: 1700 nM

COc1ccc2c(c1)CC(O)OC2=O (stereo unspecified)
inhibition [2]: < 5%

COc1ccc(C(=O)O)c(CCO)c1CO
inhibition [2]: < 5% | Activity [3]: inactive

COC(=O)c1ccc(OC)c(CO)c1CCO
inhibition [2]: < 5% | Activity [3]: inactive

COc1ccc2c(c1C=O)CCOC2=O
inhibition [2]: < 5%

COc1ccc2c(c1C=O)CC(O)OC2 (stereo unspecified)
inhibition [2]: 20% | Activity [9]: Active

COc1c(C=O)c2c(c3c1CC(C)(C)C3)C(=O)OC(O)C2 (stereo unspecified)
IC50 [1]: 1530 nM
